Laboratory results published in ChEMBL document CHEMBL5038582, “Adamantyl Isothiocyanates as Mutant p53 Rescuing Agents and Their Structure-Activity Relationships” (J Med Chem, 2021).
Active and inactive are the calls of the source. The calls are words filed in the database; no cut-off is given here.

Columns and labels:
MDA-MB-231 [1] = test: Antiproliferative activity against human MDA-MB-231cells expressing p53 R280K mutant assessed as inhibition of cell growth at 10 to 50 uM incubated for 24 hrs by WST-1 assay; format: functional, cell-based; conditions: dose 10-50 µM
Outline: (§1)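 WST-1 proliferation assay. Compound diluted in DMSO so that 10 μl of stock in 1 ml of cells (40,000 cells/ml) gives the test concentration at 1% DMSO. Cells plated at 4,000/well in duplicate and incubated at 37 °C for 24 h or 72 h. Result given as % of the 1% DMSO control.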

[2] = Octanol-water partition coefficient, logP of the compound by HPLC-MS analysis; format: physicochemical; conditions: for logP: 18 h
Outline: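 Compound (10 µL of 10 mM DMSO stock) added to 0.5 mL octanol plus 0.5 mL sodium phosphate buffer pH 7.4. Stirred 18 h, centrifuged 2 h at 3600 rpm. Concentration in each phase measured by LC-MS on a C18 column.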

MDA-MB-231 [3] = test: Antiproliferative activity against human MDA-MB-231 cells expressing p53 R280K mutant assessed as inhibition of cell growth incubated for 24 hrs by WST-1 assay; format: functional, cell-based; conditions: MDA-MB-231, 24 h
Outline: (§2)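 WST-1 proliferation assay. Compound diluted in DMSO and added to cells at 1% DMSO final. 4,000 cells/well in duplicate; DMSO-only wells as control, cell-free medium wells for background.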

MDA-MB-231 [4] = test: Antiproliferative activity against human MDA-MB-231 cells expressing p53 R280K mutant assessed as inhibition of cell growth incubated for 72 hrs by WST-1 assay; format: functional, cell-based; conditions: MDA-MB-231, 72 h; outline: as §2
MCF7 [5] = test: Antiproliferative activity against human MCF7 cells expressing WT p53 assessed as inhibition of cell growth at 10 to 50 uM incubated for 24 to 72 hrs by WST-1 assay; format: functional, cell-based; conditions: dose 10-50 µM, time 24-72 hrs; outline: as §1
MDA-MB-231 [6] = test: Induction of apoptosis in human MDA-MB-231 cells expressing p53 R280K mutant assessed fold increase in number of Annexin-V stained cells at 6 to 12 uM incubated for 24 hrs by AnnexinV-FITC and PI staining based flow cytometry relative to control; format: functional; conditions: dose 6-12 µM
Outline: (§3)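 24 h treatment, DMSO control. Cells scraped, washed in PBS, then given fluorochrome-conjugated Annexin V for 15 min at RT in the dark, followed by PI (0.1 µg/ml) in binding buffer. Read by flow cytometry on LSRFortessa. Annexin V-positive cells expressed relative to the DMSO control.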

MDA-MB-468 [7] = test: Induction of apoptosis in human MDA-MB-468 cells expressing p53 R273H mutant assessed fold increase in number of Annexin-V stained cells at 6 to 12 uM incubated for 24 hrs by AnnexinV-FITC and PI staining based flow cytometry relative to control; format: functional; conditions: dose 6-12 µM; outline: as §3
MCF7 [8] = test: Induction of apoptosis in human MCF-7 cells expressing wild type p53 assessed increase in number of Annexin-V stained cells at 6 to 12 uM incubated for 24 hrs by AnnexinV-FITC and PI staining based flow cytometry; format: functional, cell-based; conditions: dose 6-12 µM; outline: as §3
MDA-MB-468 [9] = test: Downregulation of p53 R273H mutant expression in human MDA-MB-468 cells at 6 to 12 uM measured after 24 hrs by immunoblot analysis; format: functional, cell-based; conditions: dose 6-12 µM
Outline: (§4)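 24 h exposure to 6 or 12 μM, DMSO control. Lysis in Tris pH 8.0/NaCl/glycerol/NP-40/EDTA buffer with protease inhibitors. 20 µg (MDA-MB-231, MDA-MB-468) or 50 µg (MCF-7) of lysate run on 4-12% SDS-PAGE. Blot probed with p53 DO-1, GAPDH used for reprobe/loading. Triplicate experiments.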

MCF7 [10] = test: Downregulation of p53 expression in human MCF7 cells at 6 to 12 uM measured after 24 hrs by immunoblot analysis; format: functional, cell-based; conditions: dose 6-12 µM; outline: as §4
MDA-MB-231 [11] = test: Downregulation of p53 R280K mutant expression in human MDA-MB-231 cells at 6 to 12 uM measured after 24 hrs by immunoblot analysis; conditions: dose 6-12 µM
MDA-MB-231 [12] = test: Antiproliferative activity against human MDA-MB-231 cells expressing p53 R280K mutant assessed as inhibition of cell growth at 10 to 50 uM incubated for 24 to 72 hrs by WST-1 assay; format: functional, cell-based; conditions: dose 10-50 µM, time 24-72 hrs; outline: as §1
MDA-MB-231 [13] = test: Induction of apoptosis in human MDA-MB-231 cells expressing p53 R280K mutant assessed increase in number of Annexin-V stained cells at 6 to 12 uM incubated for 24 hrs by AnnexinV-FITC and PI staining based flow cytometry; format: functional, cell-based; conditions: dose 6-12 µM; outline: as §3
MDA-MB-468 [14] = test: Induction of apoptosis in human MDA-MB-468 cells expressing p53 R273H mutant assessed increase in number of Annexin-V stained cells at 6 to 12 uM incubated for 24 hrs by AnnexinV-FITC and PI staining based flow cytometry; format: functional, cell-based; conditions: dose 6-12 µM; outline: as §3
MDA-MB-231 [15] = test: Antiproliferative activity against human MDA-MB-231 cells expressing p53 R280K mutant assessed as inhibition of cell growth at 24 to 48 uM incubated for 72 hrs by WST-1 assay; format: functional; conditions: dose 24-48 µM; outline: as §1
MDA-MB-468 [16] = test: Antiproliferative activity against human MDA-MB-468 cells expressing p53 R273H mutant assessed as inhibition of cell growth at 10 to 50 uM incubated for 24 to 72 hrs by WST-1 assay; format: functional, cell-based; conditions: dose 10-50 µM, time 24-72 hrs; outline: as §1
MDA-MB-231 [17] = test: Induction of apoptosis in human MDA-MB-231 cells expressing p53 R280K mutant assessed as decrease in level of uncleaved caspase 3 level at 6 to 12 uM measured after 24 hrs by western blotting analysis; format: functional, cell-based; conditions: dose 6-12 µM
Outline: (§5)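 Cells treated with DMSO or compound at 6 or 12 µM for 24 h, then lysed in Tris-Cl pH 8.0/NaCl/glycerol/NP-40/EDTA buffer with protease inhibitors. 100 µg lysate resolved on 4-12% SDS-PAGE and blotted to PVDF. Probed with anti-PARP or anti-caspase 3, then HRP secondary and ECL. GAPDH reprobe as control.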

MDA-MB-468 [18] = test: Induction of apoptosis in human MDA-MB-468 cells expressing p53 R273H mutant assessed as decrease in level of uncleaved caspase 3 level at 6 to 12 uM measured after 24 hrs by western blotting analysis; format: functional, cell-based; conditions: dose 6-12 µM; outline: as §5
MCF7 [19] = test: Induction of apoptosis in human MCF7 cells expressing wild type p53 assessed as decrease in level of uncleaved PARP1 level at 6 to 12 uM measured after 24 hrs by western blotting analysis; format: functional, cell-based; conditions: dose 6-12 µM; outline: as §5
MCF7 [20] = test: Induction of apoptosis in human MCF7 cells expressing wild type p53 assessed as increase in cleaved PARP1 level at 6 to 12 uM measured after 24 hrs by western blotting analysis; format: functional, cell-based; conditions: dose 6-12 µM; outline: as §5
MDA-MB-231 [21] = test: Induction of apoptosis in human MDA-MB-231 cells expressing p53 R280K mutant assessed as increase in level of cleaved PARP1 level at 6 to 12 uM measured after 24 hrs by western blotting analysis; format: functional, cell-based; conditions: dose 6-12 µM; outline: as §5
MDA-MB-468 [22] = test: Induction of apoptosis in human MDA-MB-468 cells expressing p53 R273H mutant assessed as increase in level of cleaved PARP1 level at 6 to 12 uM measured after 24 hrs by western blotting analysis; format: functional, cell-based; conditions: dose 6-12 µM; outline: as §5
MCF7 [23] = test: Upregulation of p53 expression in human MCF7 cells at 6 to 12 uM measured after 24 hrs by immunoblot analysis; format: functional, cell-based; conditions: dose 6-12 µM
Outline: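 Cells treated with DMSO or compound at 6 or 12 µM for 24 h and lysed. 50 µg MCF-7 lysate resolved by SDS-PAGE and probed with p53 DO-1 antibody. Reprobed with anti-GAPDH as loading control. Run in triplicate.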

In the case of `S=C=Nc1ccc(C23CC4CC(CC(C4)C2)C3)cc1`, the Activity (MDA-MB-231 [1]) is reported as “Dose-Dependent Effect” and the logP [2] is reported as 6.34.

With `S=C=NCCC12CC3CC(CC(C3)C1)C2` the IC50 (MDA-MB-231 [3]) was 24 µM, the IC50 (MDA-MB-231 [4]) was 12 µM and the Activity (MDA-MB-231 [1]) was “Dose-Dependent Effect”. For the same compound, the Activity (MCF7 [5]) was “inactive”, the “fold change (FC)” value (MDA-MB-231 [6]) was 2 and the “fold change (FC)” value (MDA-MB-468 [7]) was 2. The Activity (MCF7 [8]) was “inactive”, the inhibition (MDA-MB-468 [9]) was “Active” and the inhibition (MCF7 [10]) was “inactive”. For the same compound, the “p53 R280K downregulation (active/not active)” value (MDA-MB-231 [11]) was “Active”.

With `CC(C)(COC12CC3CC(CC(C3)C1)C2)N=C=S` the Activity (MDA-MB-231 [12]) was “inactive”.

In the case of `S=C=NC12CC3CC(CC(C3)C1)C2`, the Activity (MDA-MB-231 [12]) is reported as “inactive”, the Activity (MDA-MB-231 [13]) is reported as “inactive” and the Activity (MCF7 [8]) is reported as “inactive”. For the same compound, the Activity (MDA-MB-468 [14]) was “inactive”, the inhibition (MDA-MB-468 [9]) was “inactive” and the inhibition (MCF7 [10]) was “inactive”. The “p53 R280K downregulation (active/not active)” value (MDA-MB-231 [11]) was “inactive”.

In the case of `S=C=NCCOC12CC3CC(CC(C3)C1)C2`, the Activity (MDA-MB-231 [12]) is reported as “inactive” and the logP at 18 h [2] is reported as 3.73.

For `S=C=NCC12CC3CC(CC(C3)C1)C2`, the IC50 (MDA-MB-231 [3]) was 24 µM, the “inhibition (INH)” value (MDA-MB-231 [15]) was 50% and the Activity (MDA-MB-231 [1]) was “Dose-Dependent Effect”. For the same compound, the Activity (MCF7 [5]) was “Active”, the “fold change (FC)” value (MDA-MB-231 [6]) was 2 and the “fold change (FC)” value (MDA-MB-468 [7]) was 2. For the same compound, the Activity (MCF7 [8]) was “inactive”, the inhibition (MDA-MB-468 [9]) was “Active” and the inhibition (MCF7 [10]) was “inactive”. For the same compound, the “p53 R280K downregulation (active/not active)” value (MDA-MB-231 [11]) was “Active”.

In the case of `CCCC(CN=C=S)C1C2CC3CC(C2)CC1C3` (stereo not drawn), the Activity (MDA-MB-231 [12]) is reported as “inactive” and the logP [2] is reported as 6.77.

With `CC(N=C=S)C12CC3CC(CC(C3)C1)C2` (stereo not drawn) the Activity (MDA-MB-231 [12]) was “inactive”.

With `S=C=NC1C2CC3CC(C2)CC1C3` (stereo not drawn) the Activity (MDA-MB-231 [12]) was “inactive”.

With `O=C(CC12CC3CC(CC(C3)C1)C2)N=C=S` the Activity (MDA-MB-231 [12]) was “inactive” and the logP [2] was 3.73.

With `C1C2CC3CC1CC(C2)C3` the Activity (MDA-MB-231 [12]) was “inactive”, the Activity (MCF7 [5]) was “inactive” and the Activity (MDA-MB-468 [16]) was “inactive”.

With `S=C=NCCc1ccccc1` the Activity (MDA-MB-231 [12]) was “Active”, the Activity (MCF7 [5]) was “Active” and the Activity (MDA-MB-231 [17]) was “Active”. The Activity (MDA-MB-468 [18]) was “Active”, the Activity (MCF7 [19]) was “Active” and the Activity (MCF7 [20]) was “Active”. For the same compound, the inhibition (MDA-MB-468 [9]) was “Active”, the Activity (MDA-MB-231 [21]) was “Active” and the Activity (MDA-MB-468 [22]) was “Active”. The Activity (MCF7 [23]) was “Active” and the “p53 R280K downregulation (active/not active)” value (MDA-MB-231 [11]) was “Active”.

In the case of `O=C1CNC(=S)N1CCC12CC3CC(CC(C3)C1)C2`, the Activity (MDA-MB-231 [12]) is reported as “inactive”, the Activity (MCF7 [5]) is reported as “inactive” and the Activity (MDA-MB-231 [13]) is reported as “inactive”. The Activity (MCF7 [8]) was “inactive”, the Activity (MDA-MB-468 [14]) was “inactive” and the inhibition (MDA-MB-468 [9]) was “inactive”. The inhibition (MCF7 [10]) was “inactive”, the logP at 18 h [2] was 3.73 and the Activity (MDA-MB-468 [16]) was “inactive”. The “p53 R280K downregulation (active/not active)” value (MDA-MB-231 [11]) was “inactive”.

For `CC12CC3CC(C)(C1)CC(N=C=S)(C3)C2`, the Activity (MDA-MB-231 [12]) was “inactive”.
